# Reference: ChEMBL document CHEMBL5724801, “EUbOPEN Chemogenomics Library - Multiplex” (2024)
# Where “and” joins values, the source holds several entries; their conditions need not be identical. Equal values may be shown once.
# Tested on: HEK-293T
# Experiment: Multiplex assay against HEK293T
# Format: toxicity, cell-based
# Details: human, 12 h, 1 µM, compound concentration 1 uM
# In short: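 Cells were classed with CellPathfinder machine-learning gating, first as Hoechst high-intensity objects or normal cells, then (normal cells) as healthy, pyknosed or fragmented nuclei, and finally (pyknosed cells) as mitotic or apoptotic. Staining of live cells at seeding used Hoechst33342, BioTracker Green Microtubule Cytoskeleton Dye, MitoTracker Red and Annexin V Alexa Fluor 680, with imaging on a CQ1 microscope at 37°C and 5% CO2 after compound addition. Tubulin, mitochondrial-mass and membrane-permeability phenotypes are per cents of healthy-nucleus cells.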
SMILES,Population Apoptotic (%),Population Fragmented Nuclei (%),Population Hoechst High Intensity Objects (%),Population Membrane Permeable-Phenotype (%),Population Mitochondria Different-Phenotype (%),Population Mitotic Cells (%),Population Normal (%),Population Pyknosed Nuclei (%),Total Cell Count,Population Healthy Nuclei (%)
CCC(=N\O)/C(C)=C/c1ccc(F)cc1 [A-079],11.21% and 9.93%,3.75% and 3.83%,0%,0% and 2.86%,29.63% and 22.86%,88.79% and 90.07%,100%,31.1% and 77.05%,373 and 183,–
CC(N)C1CCC(C(=O)Nc2ccncc2)CC1 (centres undefined),7.48% and 4.2%,1.19% and 1.23%,0.48% and 0%,0%,–,92.52% and 95.8%,99.52% and 100%,35.08% and 73.46%,421 and 162,63.72% and 25.31%
CC[C@@H](C)Nc1nc(C)nc2c(-c3ccc(OC)nc3C)c(C)nn12 [PEXACERFONT],33% and 47%,7% and 5%,6% and 8%,0%,45% and 61%,66% and 52%,93% and 91%,13% and 11%,399 and 314,79% and 82%
O=C(NCC(=O)N1CC[C@H](N[C@H]2CC[C@@](O)(c3ccc(-c4ncccn4)cn3)CC2)C1)c1cccc(C(F)(F)F)c1 [PF-4136309],44% and 34%,6% and 5%,4% and 6%,0%,41% and 56%,56% and 66%,95% and 93%,13%,393 and 389,80%

# Same assay, conditions: human, 12 h, 1 µM, compound concentration 1 uM
row,SMILES,Population Tubulin-Different-Phenotype (%)
1,CC[C@@H](C)Nc1nc(C)nc2c(-c3ccc(OC)nc3C)c(C)nn12 [PEXACERFONT],34% and 31%
2,O=C(NCC(=O)N1CC[C@H](N[C@H]2CC[C@@](O)(c3ccc(-c4ncccn4)cn3)CC2)C1)c1cccc(C(F)(F)F)c1 [PF-4136309],32% and 15%

# Same assay, conditions: human, 12 h, 10 µM, compound concentration 10 uM
SMILES,Population Apoptotic (%),Population Fragmented Nuclei (%),Population Hoechst High Intensity Objects (%),Population Membrane Permeable-Phenotype (%),Population Mitotic Cells (%),Population Normal (%),Population Pyknosed Nuclei (%),Total Cell Count,Population Healthy Nuclei (%),Population Mitochondria Different-Phenotype (%)
CCC(=N\O)/C(C)=C/c1ccc(F)cc1 [A-079],7.79% and 9.52%,0.57% and 1.59%,0.28% and 0.79%,0.51% and 0%,92.21% and 90.48%,99.72% and 99.21%,43.87% and 83.33%,352 and 127,–,–
CC(N)C1CCC(C(=O)Nc2ccncc2)CC1 (centres undefined),–,1.2% and 1.9%,0%,0.99% and 4.26%,96.37% and 83.33%,100%,38.52% and 68.35%,–,60.28% and 29.75%,27.81% and 17.02%
CC[C@@H](C)Nc1nc(C)nc2c(-c3ccc(OC)nc3C)c(C)nn12 [PEXACERFONT],38% and 41%,6% and 9%,8% and 11%,0% and 1%,61% and 58%,91% and 88%,17% and 16%,451 and 321,75% and 74%,59% and 75%
O=C(NCC(=O)N1CC[C@H](N[C@H]2CC[C@@](O)(c3ccc(-c4ncccn4)cn3)CC2)C1)c1cccc(C(F)(F)F)c1 [PF-4136309],39% and 48%,7% and 3%,7% and 6%,0%,60% and 51%,92% and 93%,15% and 14%,358 and 295,76% and 81%,53% and 75%

# Same assay, conditions: human, 12 h, 10 µM, compound concentration 10 uM
row,SMILES,Population Tubulin-Different-Phenotype (%)
1,CC[C@@H](C)Nc1nc(C)nc2c(-c3ccc(OC)nc3C)c(C)nn12 [PEXACERFONT],54% and 55%
2,O=C(NCC(=O)N1CC[C@H](N[C@H]2CC[C@@](O)(c3ccc(-c4ncccn4)cn3)CC2)C1)c1cccc(C(F)(F)F)c1 [PF-4136309],55% and 45%

# Same assay, conditions: human, 24 h, 1 µM, compound concentration 1 uM
SMILES,Population Apoptotic (%),Population Fragmented Nuclei (%),Population Healthy Nuclei (%),Population Hoechst High Intensity Objects (%),Population Membrane Permeable-Phenotype (%),Population Mitochondria Different-Phenotype (%),Population Mitotic Cells (%),Population Normal (%),Population Tubulin-Different-Phenotype (%),Population Pyknosed Nuclei (%)
CCC(=N\O)/C(C)=C/c1ccc(F)cc1 [A-079],14.77% and 10.19%,4.65% and 2.11%,80.21% and 41.05%,0%,1.72% and 1.28%,15.02% and 6.41%,85.23% and 89.81%,100%,7.73% and 3.85%,–
CC(N)C1CCC(C(=O)Nc2ccncc2)CC1 (centres undefined),2.15% and 8.97%,1.77% and 1.69%,83.28% and 54.49%,0.16% and 1.11%,0.97% and 3.09%,6.76% and 5.15%,97.85% and 91.03%,99.84% and 98.89%,6.56% and 4.12%,14.95% and 43.82%
CC[C@@H](C)Nc1nc(C)nc2c(-c3ccc(OC)nc3C)c(C)nn12 [PEXACERFONT],24% and 45%,8% and 13%,79% and 76%,3% and 7%,0%,26% and 34%,75% and 54%,96% and 92%,21% and 15%,11% and 9%
O=C(NCC(=O)N1CC[C@H](N[C@H]2CC[C@@](O)(c3ccc(-c4ncccn4)cn3)CC2)C1)c1cccc(C(F)(F)F)c1 [PF-4136309],25% and 39%,10% and 8%,80%,2% and 5%,0%,26% and 31%,74% and 60%,97% and 94%,15% and 13%,9% and 11%

# Same assay, conditions: human, 24 h, 1 µM, compound concentration 1 uM
row,SMILES,Total Cell Count
1,CC[C@@H](C)Nc1nc(C)nc2c(-c3ccc(OC)nc3C)c(C)nn12 [PEXACERFONT],508 and 387
2,O=C(NCC(=O)N1CC[C@H](N[C@H]2CC[C@@](O)(c3ccc(-c4ncccn4)cn3)CC2)C1)c1cccc(C(F)(F)F)c1 [PF-4136309],561 and 485

# Same assay, conditions: human, 24 h, 10 µM, compound concentration 10 uM
SMILES,Population Apoptotic (%),Population Fragmented Nuclei (%),Population Healthy Nuclei (%),Population Hoechst High Intensity Objects (%),Population Membrane Permeable-Phenotype (%),Population Mitochondria Different-Phenotype (%),Population Mitotic Cells (%),Population Normal (%),Population Pyknosed Nuclei (%),Population Tubulin-Different-Phenotype (%)
CCC(=N\O)/C(C)=C/c1ccc(F)cc1 [A-079],13.24% and 15.38%,1.47% and 1.14%,73.48% and 39.77%,0.18% and 0.56%,0.75% and 0%,16.04% and 8.57%,86.76% and 84.62%,99.82% and 99.44%,25.05% and 59.09%,–
CC(N)C1CCC(C(=O)Nc2ccncc2)CC1 (centres undefined),4.95% and 13.95%,1.78% and 1.58%,73.29% and 53.16%,0% and 0.52%,0.19% and 2.97%,6.17% and 6.93%,95.05% and 86.05%,100% and 99.48%,24.93% and 45.26%,3.36% and 1.98%
CC[C@@H](C)Nc1nc(C)nc2c(-c3ccc(OC)nc3C)c(C)nn12 [PEXACERFONT],37% and 33%,6% and 7%,79% and 78%,7% and 13%,1% and 0%,46% and 70%,62% and 66%,92% and 86%,14%,52% and 48%
O=C(NCC(=O)N1CC[C@H](N[C@H]2CC[C@@](O)(c3ccc(-c4ncccn4)cn3)CC2)C1)c1cccc(C(F)(F)F)c1 [PF-4136309],35% and 57%,10% and 8%,73% and 80%,7% and 5%,1% and 0%,39% and 54%,64% and 42%,92% and 94%,16% and 11%,36% and 27%

# Same assay, conditions: human, 24 h, 10 µM, compound concentration 10 uM
row,SMILES,Total Cell Count
1,CC[C@@H](C)Nc1nc(C)nc2c(-c3ccc(OC)nc3C)c(C)nn12 [PEXACERFONT],612 and 371
2,O=C(NCC(=O)N1CC[C@H](N[C@H]2CC[C@@](O)(c3ccc(-c4ncccn4)cn3)CC2)C1)c1cccc(C(F)(F)F)c1 [PF-4136309],450 and 384

# Same assay, conditions: human, 48 h, 1 µM, compound concentration 1 uM
SMILES,Population Apoptotic (%),Population Fragmented Nuclei (%),Population Healthy Nuclei (%),Population Hoechst High Intensity Objects (%),Population Membrane Permeable-Phenotype (%),Population Mitochondria Different-Phenotype (%),Population Mitotic Cells (%),Population Normal (%),Population Pyknosed Nuclei (%),Population Tubulin-Different-Phenotype (%)
CCC(=N\O)/C(C)=C/c1ccc(F)cc1 [A-079],8.9% and 17.46%,5.91% and 2.96%,84.62% and 78.4%,0% and 0.29%,6.52% and 3.4%,8.82% and 9.06%,91.1% and 82.54%,100% and 99.71%,9.47% and 18.64%,–
CC(N)C1CCC(C(=O)Nc2ccncc2)CC1 (centres undefined),7.52% and 3.77%,2.72% and 1.86%,86.94% and 78.44%,0% and 0.74%,3.76% and 2.84%,10.11% and 9.95%,92.48% and 96.23%,100% and 99.26%,10.34% and 19.7%,–
CC[C@@H](C)Nc1nc(C)nc2c(-c3ccc(OC)nc3C)c(C)nn12 [PEXACERFONT],26% and 41%,12% and 10%,80%,2%,0% and 1%,22% and 27%,73% and 58%,97%,7% and 9%,20% and 19%
O=C(NCC(=O)N1CC[C@H](N[C@H]2CC[C@@](O)(c3ccc(-c4ncccn4)cn3)CC2)C1)c1cccc(C(F)(F)F)c1 [PF-4136309],18% and 27%,16%,78% and 77%,0% and 2%,1% and 0%,14% and 16%,81% and 72%,99% and 97%,4% and 5%,9% and 11%

# Same assay, conditions: human, 48 h, 1 µM, compound concentration 1 uM
row,SMILES,Total Cell Count
1,CC[C@@H](C)Nc1nc(C)nc2c(-c3ccc(OC)nc3C)c(C)nn12 [PEXACERFONT],816 and 520
2,O=C(NCC(=O)N1CC[C@H](N[C@H]2CC[C@@](O)(c3ccc(-c4ncccn4)cn3)CC2)C1)c1cccc(C(F)(F)F)c1 [PF-4136309],1007 and 907

# Same assay, conditions: human, 48 h, 10 µM, compound concentration 10 uM
SMILES,Population Apoptotic (%),Population Fragmented Nuclei (%),Population Healthy Nuclei (%),Population Hoechst High Intensity Objects (%),Population Membrane Permeable-Phenotype (%),Population Mitochondria Different-Phenotype (%),Population Mitotic Cells (%),Population Normal (%),Population Pyknosed Nuclei (%),Population Tubulin-Different-Phenotype (%)
CCC(=N\O)/C(C)=C/c1ccc(F)cc1 [A-079],8.2% and 20.78%,3.08% and 0.64%,85.54% and 50%,0% and 0.64%,3.82% and 1.28%,18.43% and 25.64%,91.8% and 79.22%,100% and 99.36%,–,–
CC(N)C1CCC(C(=O)Nc2ccncc2)CC1 (centres undefined),–,1.32% and 1.83%,88.05% and 71.1%,0% and 0.91%,2.25% and 0.65%,9.07% and 6.45%,96.89% and 81.36%,100% and 99.09%,10.63% and 27.06%,0.3% and 9.68%
CC[C@@H](C)Nc1nc(C)nc2c(-c3ccc(OC)nc3C)c(C)nn12 [PEXACERFONT],40%,13% and 10%,77% and 72%,7% and 18%,1% and 0%,45% and 53%,59% and 60%,92% and 81%,9% and 17%,38% and 36%
O=C(NCC(=O)N1CC[C@H](N[C@H]2CC[C@@](O)(c3ccc(-c4ncccn4)cn3)CC2)C1)c1cccc(C(F)(F)F)c1 [PF-4136309],31% and 43%,13% and 11%,75% and 79%,5% and 4%,0%,34% and 46%,68% and 56%,94% and 95%,11% and 8%,23% and 30%

# Same assay, conditions: human, 48 h, 10 µM, compound concentration 10 uM
row,SMILES,Total Cell Count
1,CC[C@@H](C)Nc1nc(C)nc2c(-c3ccc(OC)nc3C)c(C)nn12 [PEXACERFONT],692 and 390
2,O=C(NCC(=O)N1CC[C@H](N[C@H]2CC[C@@](O)(c3ccc(-c4ncccn4)cn3)CC2)C1)c1cccc(C(F)(F)F)c1 [PF-4136309],636 and 468
